Assay results: ChEMBL document CHEMBL1250457, “Elucidation of the topography of the thapsigargin binding site in the sarco-endoplasmic calcium ATPase” (Bioorg Med Chem, 2010)

Each compound was assayed against Sarcoplasmic/endoplasmic reticulum calcium ATPase 1 (Oryctolagus cuniculus, UniProt P04191) (assay: Inhibition of rabbit sarcoplasmic reticulum calcium ATPase by ATP regeneration assay).
Chain of Sarcoplasmic/endoplasmic reticulum calcium ATPase 1 (P04191 whole entry): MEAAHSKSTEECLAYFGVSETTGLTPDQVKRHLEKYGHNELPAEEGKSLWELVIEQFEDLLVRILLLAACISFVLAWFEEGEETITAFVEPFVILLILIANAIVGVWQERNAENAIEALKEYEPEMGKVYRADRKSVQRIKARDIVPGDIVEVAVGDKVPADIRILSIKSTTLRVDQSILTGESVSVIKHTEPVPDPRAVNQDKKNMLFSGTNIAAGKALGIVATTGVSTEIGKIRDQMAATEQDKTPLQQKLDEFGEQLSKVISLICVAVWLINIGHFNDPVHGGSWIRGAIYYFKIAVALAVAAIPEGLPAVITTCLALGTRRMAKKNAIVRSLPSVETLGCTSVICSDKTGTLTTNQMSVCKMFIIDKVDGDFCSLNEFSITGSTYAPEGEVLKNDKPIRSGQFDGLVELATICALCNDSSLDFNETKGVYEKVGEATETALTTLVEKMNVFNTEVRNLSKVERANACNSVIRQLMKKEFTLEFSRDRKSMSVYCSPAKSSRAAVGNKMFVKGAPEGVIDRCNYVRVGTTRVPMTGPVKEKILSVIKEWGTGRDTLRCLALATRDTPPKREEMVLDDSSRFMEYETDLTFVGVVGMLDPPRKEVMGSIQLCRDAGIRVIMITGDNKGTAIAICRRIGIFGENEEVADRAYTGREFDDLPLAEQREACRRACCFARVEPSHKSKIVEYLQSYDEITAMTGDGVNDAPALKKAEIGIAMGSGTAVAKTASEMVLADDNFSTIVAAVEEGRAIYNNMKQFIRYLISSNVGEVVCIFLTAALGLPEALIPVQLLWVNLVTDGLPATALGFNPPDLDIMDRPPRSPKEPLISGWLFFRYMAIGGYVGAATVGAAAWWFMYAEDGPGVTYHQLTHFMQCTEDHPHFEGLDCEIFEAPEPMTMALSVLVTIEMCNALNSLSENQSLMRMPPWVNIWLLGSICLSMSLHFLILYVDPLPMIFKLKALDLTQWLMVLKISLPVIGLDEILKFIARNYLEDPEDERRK
Procedure, shortened: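 SERCA1a purified from rabbit skeletal muscle SR vesicles with low deoxycholate. Enzyme (1 mg/mL) pre-equilibrated 2.5–6 min with cumulatively added inhibitor (DMSO) in 1 mM EGTA, 1 mM Mg2+, 10 mM Tes pH 7.5, 100 mM KCl. Then diluted to 4 nM at 20 °C into NADH-coupled PK/LDH medium: 0.1 mM Ca2+, 1 mM Mg2+, 5 mM MgATP, 1 mM PEP, 0.15 mM NADH. Rate of A340 decrease.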
Compound `C/C=C(/C)C(=O)O[C@H]1C(C)=C2[C@H]([C@@H]1OC(=O)CCCCCCC)[C@@](C)(OC(C)=O)C[C@H](O)[C@@]1(O)[C@H]2OC(=O)[C@@]1(C)O` [DEBUTANOYLTHAPSIGARGIN] has an IC50 of 10 nM.
`C/C=C(/C)C(=O)O[C@H]1C(C)=C2[C@H]([C@@H]1OC(=O)CCCCCCC)[C@@](C)(O)C[C@H](OC(=O)CCC)[C@@]1(O)[C@H]2OC(=O)[C@@]1(C)O` was tested, and the IC50 was 20 nM.
For `C/C=C(/C)C(=O)O[C@H]1C(C)=C2[C@H]([C@@H]1OC(=O)CCCCCCC)[C@@](C)(OC(C)=O)C[C@H](OC(=O)CCC)[C@@]1(O)[C@H]2OC(=O)[C@@]1(C)O` [THAPSIGARGIN], the IC50 was 0.2 nM.
With `C/C=C(/C)C(=O)O[C@H]1C(C)=C2[C@H]([C@@H]1OC(=O)CCCCCCC)[C@@](C)(OC(=O)CCC)C[C@@H]1OC(C)(C)O[C@]3(C)C(=O)O[C@@H]2[C@]13O` the IC50 was 19 nM.
Work on `C/C=C(/C)C(=O)O[C@H]1C(C)=C2[C@H]([C@@H]1OC(=O)CCCCCCC)[C@@](C)(OC(=O)CCC)C[C@H](OC(=O)CCC)[C@@]1(O)[C@H]2OC(=O)[C@@]1(C)O` yielded an IC50 of 2.5 nM.
Compound `C/C=C(/C)C(=O)O[C@H]1C(C)=C2[C@H]([C@@H]1OC(=O)CCCCCCC)[C@@](C)(O)C[C@H](OC(=O)CCCCCCC)[C@@]1(O)[C@H]2OC(=O)[C@@]1(C)O` has an IC50 of 20 nM.
`C/C=C(/C)C(=O)O[C@H]1C(C)=C2[C@H]([C@@H]1OC(=O)CCCCCCC)[C@@](C)(OC(=O)c1ccc(-c3ccccc3)cc1)C[C@H](OC(=O)CCC)[C@@]1(O)[C@H]2OC(=O)[C@@]1(C)O` was tested, and the IC50 was over 70 nM.
Work on `CCCCCCCC(=O)O[C@H]1[C@H]2C(=C(C)[C@@H]1O)[C@@H]1OC(=O)[C@@](C)(O)[C@@]1(O)[C@@H](OC(=O)CCC)C[C@]2(C)OC(C)=O` yielded an IC50 of over 70 nM.
`C/C=C(/C)C(=O)O[C@H]1C(C)=C2[C@H]([C@@H]1OC(=O)c1ccccc1)[C@@](C)(OC(C)=O)C[C@H](OC(=O)CCC)[C@@]1(O)[C@H]2OC(=O)[C@@]1(C)O` showed an IC50 of 1.6 nM.
Compound `CCCCCCCC(=O)O[C@H]1[C@H]2C(=C(C)[C@@H]1OC(=O)c1cccc(C)c1)[C@@H]1OC(=O)[C@@](C)(O)[C@@]1(O)[C@@H](OC(=O)CCC)C[C@]2(C)OC(C)=O` has an IC50 of 9 nM.
`C/C=C(/C)C(=O)O[C@H]1C(C)=C2[C@H]([C@@H]1OC(=O)CCCCCCC)[C@@](C)(OC(=O)Cc1ccc(-c3ccccc3)cc1)C[C@H](OC(=O)CCC)[C@@]1(O)[C@H]2OC(=O)[C@@]1(C)O` showed an IC50 of 27 nM.
`CCCCCCCC(=O)O[C@H]1[C@H]2C(=C(C)[C@@H]1OC(=O)c1ccc(-c3ccccc3)cc1)[C@@H]1OC(=O)[C@@](C)(O)[C@@]1(O)[C@@H](OC(=O)CCC)C[C@]2(C)OC(C)=O` gave an IC50 of over 70 nM.
`C/C=C(/C)C(=O)O[C@H]1C(C)=C2[C@H]([C@@H]1OC(=O)CCCCCCC)[C@@](C)(OC(=O)CCCCCCC)C[C@H](OC(=O)CCC)[C@@]1(O)[C@H]2OC(=O)[C@@]1(C)O` gave an IC50 of 16 nM.
With `CCCCCCCC(=O)O[C@H]1[C@H]2C(=C(C)[C@@H]1OC(=O)Cc1ccc(-c3ccccc3)cc1)[C@@H]1OC(=O)[C@@](C)(O)[C@@]1(O)[C@@H](OC(=O)CCC)C[C@]2(C)OC(C)=O` the IC50 was 18 nM.
`C/C=C(/C)C(=O)O[C@H]1C(C)=C2[C@H]([C@@H]1OC(=O)CCCCCCC)[C@@](C)(OC(=O)c1ccccc1)C[C@H](OC(=O)CCC)[C@@]1(O)[C@H]2OC(=O)[C@@]1(C)O` gave an IC50 of 15.6 nM.
With `CCCCCCCC(=O)O[C@H]1[C@H]2C(=C(C)[C@@H]1OC(=O)c1ccc(C)cc1)[C@@H]1OC(=O)[C@@](C)(O)[C@@]1(O)[C@@H](OC(=O)CCC)C[C@]2(C)OC(C)=O` the IC50 was 44 nM.
`C/C=C(/C)C(=O)O[C@H]1C(C)=C2[C@H]([C@@H]1OC(=O)CCCCCCC)[C@@](C)(OC(=O)CCC)C[C@H](OC(=O)CCC)[C@@]1(O)[C@H]2OC(=O)[C@@]1(C)OC(=O)CCC` was tested, and the IC50 was 11.1 nM.
For `CCCCCCCC(=O)O[C@H]1[C@H]2C(=C(C)[C@@H]1OC(=O)c1ccccc1)[C@@H]1OC(=O)[C@@](C)(O)[C@@]1(O)[C@@H](OC(=O)CCC)C[C@]2(C)OC(C)=O`, the IC50 was 0.8 nM.
`C/C=C(/C)C(=O)O[C@H]1C(C)=C2[C@H]([C@@H]1OC(=O)CCCCCCC)[C@@](C)(OC(=O)CCC)C[C@@H]1OC(C)(C)O[C@]3(C)C(=O)O[C@@H]2[C@]13OC(=O)CCC` gave an IC50 of over 70 nM.
`CCCCCCCC(=O)O[C@H]1[C@H]2C(=C(C)[C@@H]1OC(=O)c1ccccc1-c1ccccc1)[C@@H]1OC(=O)[C@@](C)(O)[C@@]1(O)[C@@H](OC(=O)CCC)C[C@]2(C)OC(C)=O` showed an IC50 of 3 nM.
